Calls of active or inactive are those of the source. The calls are words filed in the database; no cut-off is given here.
Legend:
[1] = Inhibition of NF-kappaB in human MDA-MB-231 cells assessed as reduction in TNFalpha-induced NF-kappaB activation incubated with compound for 20 mins followed by TNFalpha stimulation measured after 2 hrs by luminescence assay
[2] = system: MDA-MB-231; test: Cytotoxicity against human MDA-MB-231 cells assessed as decrease in cell viability after 24 hrs by cellTiter-Glo reagent based assay; assay type: functional; settings: MDA-MB-231, 24 h
Outline: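 MDA-MB-231 cells (RPMI, 15% FCS, 37 °C, 5% CO2) seeded at 5600 cells/well in 384-well plates, cultured overnight, then treated 24 h. Viability by CellTiter-Glo luminescence. Positive control 5 μM staurosporine; 1% DMSO set as 100% viability.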

[3] = system: MDA-MB-231; test: Inhibition of cell migration in human MDA-MB-231 cells at 5 uM after 24 hrs by wound-scratch assay; assay type: functional
Outline: (§1)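 MDA-MB-231 cells seeded at 50 000 cells/well; scratch made after 24 h with automated wound maker. Compounds added, wound imaged every 2 h over 24 h by live-cell imager; migration into wound quantified.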

[4] = system: MDA-MB-231; test: Anti-invasive activity in human MDA-MB-231 cells assessed as inhibition of cell invasion into surrounding extracellular matrix at 10 uM after 24 hrs; assay type: functional; settings: MDA-MB-231, 24 h
Outline: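 Spheroids formed from 3000 MDA-MB-231 cells/well with 0.25% matrigel in ultralow-attachment plates (centrifuged 10 min, 1000 rpm, 4 °C), 72 h formation. Embedded in matrigel:collagen R (1:1), polymerized 1 h at 37 °C. Invasion into matrix imaged daily over 3 days, quantified by image analysis.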

[5] = system: MDA-MB-231; test: Inhibition of cell migration in human MDA-MB-231 cells at 10 uM after 24 hrs by wound-scratch assay; assay type: functional; settings: MDA-MB-231, 24 h
Outline: as §1

[6] = system: MDA-MB-231; test: Cytotoxicity against human MDA-MB-231 cells assessed as decrease in cell viability at 5 uM after 24 hrs by cellTiter-Glo reagent based assay; assay type: functional
Outline: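 MDA-MB-231 cells (RPMI, 15% FCS, 37 °C, 5% CO2) were seeded at 5600 cells/well, cultured overnight, then treated at 5 μM for 24 h. Viability was read by CellTiter-Glo luminescence and normalised to 1% DMSO as 100% viability.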

| IC50 [1] [µM] | SMILES | IC50 [2] [µM] | inhibition [3] | inhibition at 10 µM [4] [%] | inhibition at 10 µM [5] [%] | inhibition at 5 µM ([3]; MDA-MB-231, 24 h) [%] | Activity [6] [%] |
| --- | --- | --- | --- | --- | --- | --- | --- |
| 70.7 | CCCCC[C@@H](O)CC(=O)C[C@H]1C2=COC(C)=CC2=C(C=O)C(=O)[C@]1(C)O | > 100 | inactive | – | – | – | – |
| > 100 | CCCCCCCC(=O)[C@H]1C(=O)O[C@@]2(C)C(=O)C(C=O)=C3C=C(C)OC=C3[C@H]12 | 19.6 | – | – | – | – | – |
| > 100 | CCCCCC(CC(=O)[C@H]1C(=O)O[C@@]2(C)C(=O)C(C=O)=C3C=C(C)OC=C3[C@H]12)OC (some centres not stated) | 21 | – | – | – | – | – |
| 4.4 | CCCCC/C=C/C(=O)[C@H]1C(=O)O[C@@]2(C)C(=O)C(C=O)=C3C=C(C)OC=C3[C@H]12 | 21.5 | – | 52 | 98 | 60 | – |
| 37.8 | CCCCC/C=C/C(=O)C[C@H]1C2=COC(C)=CC2=C(C=O)C(=O)[C@]1(C)O | 18.6 | – | – | 78 | – | – |
| 11.3 | CCCCC[C@@H](CC(=O)C[C@H]1C2=COC(C)=CC2=C(C=O)C(=O)[C@]1(C)O)OC | 21.6 | inactive | – | – | – | – |
| – | CN[C@@H]1C[C@H]2O[C@@](C)([C@@H]1OC)n1c3ccccc3c3c4c(c5c6ccccc6n2c5c31)C(=O)NC4 [STAUROSPORINE] | – | – | – | – | – | 10.9 |
| 29.4 | CCCCC[C@H](O)CC(=O)C[C@H]1C2=COC(C)=CC2=C(C=O)C(=O)[C@]1(C)O | 79.3 | – | – | 83 | – | – |

— ChEMBL document CHEMBL4266022, “Azaphilone Derivatives from the Fungus Coniella fragariae Inhibit NF-κB Activation and Reduce Tumor Cell Migration” (J Nat Prod, 2018)
